# PMI activator: phosphomannose isomerase (human) activation; P34949; purified human PMI, coupled resazurin fluorescence, 20 min; active compounds read high; 1 = vehicle control, 0 substrate-free wells; activation factor at 20 µM; hit rate 0.005% among 190,000;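 active means activation factor of 2 or more at 20 µM, relative to plate controls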
# Target sequence (P34949 whole entry, looked up): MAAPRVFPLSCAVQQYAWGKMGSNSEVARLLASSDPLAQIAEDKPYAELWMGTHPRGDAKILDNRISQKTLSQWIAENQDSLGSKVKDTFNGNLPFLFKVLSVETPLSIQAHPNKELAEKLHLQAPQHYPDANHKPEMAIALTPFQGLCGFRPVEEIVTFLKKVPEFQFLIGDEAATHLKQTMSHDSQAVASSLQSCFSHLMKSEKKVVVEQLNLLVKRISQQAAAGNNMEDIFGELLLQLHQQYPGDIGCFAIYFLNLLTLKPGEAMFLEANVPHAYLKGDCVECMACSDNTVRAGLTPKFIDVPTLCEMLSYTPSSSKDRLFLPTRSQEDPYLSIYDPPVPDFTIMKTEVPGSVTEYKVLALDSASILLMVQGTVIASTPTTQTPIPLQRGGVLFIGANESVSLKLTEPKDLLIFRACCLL
# WT yeast gro inh: growth inhibition of WT yeast, mitochondrial fusion screen; mitochondrial fusion phenotypic screen, WT strain; inhibition, % at 10 µM; hit rate 2.1% among 190,000; AID 1362; in the data active means inhibition above about 58%; tested in S. cerevisiae
# PMI act hi M6P: increases human PMI activity with near-saturating mannose 6-phosphate; P34949; coupled PMI enzyme assay, resazurin fluorescence, 20 min; active compounds read high; 1 = untreated enzyme, 0 = substrate-free blank; activation factor at 20 µM; hit rate 0.34% among 190,000;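 active means activation factor of 2 or more at 20 µM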
#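 test system = human PMI in coupled enzyme assay | medium = HEPES-buffered pH 7.4 with magnesium and detergent | also added = 1.0 mM mannose-6-phosphate substrate with 0.22 mM NADP+ | compound = 20 µM single dose | times = 20 min incubation at room temperature | measured by = resorufin fluorescence (Ex 544/Em 590 nm) from resazurin via diaphorase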
# Diaphorase act: diaphorase activation or chemical reduction counter-screen; hit rate 0.005% among 190,000; Diaphorase/resazurin coupled assay, resorufin fluorescence, 16 min; active compounds read high; 1 = vehicle wells, 0 = NADH-free wells; activation factor at 20 µM;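 active means diaphorase activity raised at least twofold by the compound at 20 µM; inactive means activation factor below 2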
#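 System – purified diaphorase enzyme from Clostridium kluyveri · Input – enzyme 0.07 U/mL final · Also added – final NADH 0.114 mM, resazurin 0.1 mM · Measured by – fluorescence of resorufin, 544 nm excitation, 590 nm emission · Timing – 16 min enzyme reaction, ambient temperature · Measure – resorufin increase flagging diaphorase activators or reducers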
# L major viab: inhibitors of Leishmania major promastigote growth | Leishmania major promastigotes, resazurin fluorescence viability | inhibition, % at 10 µM | hit rate 9% among 200,000 | AID 1063; in the data active means inhibition above about 50%;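 further: promastigotes grown with compound for 44 hours at 28 °C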
# * = called active by the depositor; · = no result given. Only some compounds are listed: those with a hit (about 10% of all), similar ones and a draw of the others.
SMILES,PMI activator,WT yeast gro inh,PMI act hi M6P,Diaphorase act,L major viab
CN1/C(=C\C(=O)c2cccnc2)C(C)(C)c2ccccc21,0.9,-3.8,1,0.9,6.8
CN(c1cccc(NC(=O)CN(c2ccc(Cl)c(Cl)c2)S(=O)(=O)c2ccccc2)c1)S(C)(=O)=O,0.8,-17.9,0.9,0.8,18.4
CSCCC(NC(=O)c1ccc(Cl)cc1)C(=O)NC(C)(C)C (stereo not given),1.1,-19.8,1.1,0.9,2.0
c1ccc(C2CCC3(CC2)Oc2ccccc2C2CC(c4cccnc4)=NN23)cc1 (stereo not given),1.3,14.1,1.6,0.9,89.4*
NNC(=O)c1cc2ccccc2cc1O,0.9,9.1,1,0.9,63.8*
COc1ccccc1NC(=O)C1=C(C)Nc2nnnn2C1c1ccccc1OC (stereo not given),0.8,-1.2,0.8,0.9,4.1
Cc1cccc(C)c1OCCCN1CCCC1,1,-12.1,1.1,0.9,-2.6
COc1ccc(-c2oc(NC(=O)CCl)c(C#N)c2-c2ccc(OC)cc2)cc1,1,-17.8,0.9,0.8,100.3*
COC(=O)C(NC(=O)c1ccc(F)cc1)(Nc1ncc(S(=O)(=O)c2ccc([N+](=O)[O-])cc2)s1)C(F)(F)F (stereo not given),0.9,9.4,0.9,0.8,58.1*
Cc1ccc(NC(=S)N2CCC(N(C)CC3CCCO3)CC2)cc1C (stereo not given),0.9,-2.3,0.9,0.9,86.5*
Cc1ccc(S(=O)(=O)N(CC(=O)N2CCN(c3ccc(F)cc3)CC2)C2CCCCC2)cc1,1,41.8,1,0.9,59.2*
Cc1ccsc1C(=O)C1CCCN(Cc2cn(C)nc2-c2ccccc2)C1 (stereo not given),0.9,14.0,1,1,6.3
CCN(CC)CC(O)COCCC12CC3CC(CC(C3)C1)C2 (stereo not given),1.1,20.4,1.1,0.9,93.5*
COc1ccc(/C=C/C(=O)NCCN=C2NS(=O)(=O)c3ccccc32)cc1,1,-5.3,1,0.9,-6.2
CCOc1cc(-c2nc(C)c(C(C)=O)n2O)ccc1OCC(=O)Nc1cccc(C)c1,1.1,62.1*,1.2,1.1,-4.4
CN(C)CCCN(C(=O)c1ccco1)c1nc2ccc(Cl)cc2s1,1,15.7,1,1,42.0
COc1ccc(NC(=S)N2CCC(C(=O)N3CCCCCC3)CC2)cc1,1,-7.1,1.1,1,-7.0
OCCNc1nc(SCc2ccccc2)nc2sc3c(c12)CCC3,0.8,77.9*,0.9,0.8,6.1
COc1cccc(CC2(CO)CCCN(S(=O)(=O)N(C)C)C2)c1 (stereo not given),0.9,-12.6,0.9,0.9,-5.5
CCCn1c(NC(=O)c2ccc(Cl)c(S(=O)(=O)N3CCCC3)c2)nc2ccccc21,1,28.9,0.9,0.7,71.6*
CN(CC(=O)Nc1ccc(S(=O)(=O)N2CCCC2)cc1)Cc1cccc(Cl)c1Cl,0.9,57.1,1,0.9,98.8*
O=C(Cn1cc([N+](=O)[O-])nc1[N+](=O)[O-])N1CCN(c2ccccc2)CC1,0.9,-10.5,0.7,0.9,100.4*
Cc1nn(-c2ccccc2)c(Cl)c1/C=N/Nc1nc2ccccc2n1C,1.1,31.0,1.1,1,52.1*
O=C(C1CCC1)N1CCc2cc(S(=O)(=O)NCCN3CCN(c4ccccc4F)CC3)ccc21,0.9,7.1,1,0.9,9.1
Cn1cccc1/C=N/NC(=O)C12CC3CC(CC(C3)C1)C2,1,-10.9,1,0.9,-6.3
SMILES,PMI activator,WT yeast gro inh,PMI act hi M6P,Diaphorase act,L major viab
CCN(CC)CCCNC(=O)C1c2ccccc2Oc2ccccc21,1.1,-6.0,1.1,0.9,17.7
O=C1CCCC2=C1C(c1ccccn1)Nc1ccc(C(=O)c3ccccc3)cc1N2 (stereo not given),1,-3.9,0.9,0.8,67.0*
CC(C)n1nc(C(=O)Nc2ccccc2N2CCOCC2)c2ccccc2c1=O,1.1,-17.5,1,1,86.9*
COCCNC(=O)C(c1ccc(Cl)cc1)N(C(=O)Cn1nnc2ccccc21)c1cccnc1 (stereo not given),1,-1.2,0.9,0.9,-3.4
COc1ccc(-c2n[nH]c(=S)n2C2CCCCC2)cc1,1,-2.9,1,0.9,-3.0
Cc1nn(C(C)C(=O)c2cccc(Cl)c2)c(C)c1[N+](=O)[O-] (stereo not given),0.9,1.4,0.9,1,-6.2
CSc1ccccc1NC(=S)N/N=C/c1cccn1Cc1cccc(C)c1,1,62.9*,1.1,1,33.1
Cc1cc(C)c2nc(NC(=O)c3ccc(OCC4CCCO4)cc3)sc2c1 (stereo not given),1.1,29.1,1,1,73.0*
O=C(NCc1ccco1)c1ccc(COc2cccc3ccccc23)cc1,0.8,-0.5,0.8,0.6,-1.4
CCn1nnc(NC(=O)c2ccc(-c3ccccc3[N+](=O)[O-])o2)n1,1,-27.5,0.8,0.9,7.5
N#CC(C(=O)OC1CCCCC1)c1nc2ccccc2nc1N1CCOCC1 (stereo not given),0.9,-4.3,0.9,0.8,28.9
CCN1CCN(c2nc3ccccc3nc2C(C#N)C(=O)OC2CCCCC2)CC1 (stereo not given),0.9,-15.0,0.9,0.8,84.9*
CCC(C)NC(=O)CSc1nnc(-c2cc(-c3cccs3)nc3ccccc23)o1 (stereo not given),0.9,-8.6,0.9,0.8,23.9
CN(C)c1ccc(NC(=O)CCCc2ccccc2)cc1,0.9,-2.1,1,0.9,76.5*
Cc1nn(-c2ccccc2)c(C)c1/C=N/NC(=O)CSc1nnc(SCc2cccc3ccccc23)s1,0.9,6.3,0.8,0.8,96.7*
CCN(CC)C(=O)C(=O)N/N=C/c1ccc(C(=O)OC)cc1,0.9,-7.5,1,0.8,26.7
COCCCn1c(=S)[nH]c2sc3c(c2c1=O)CCCS3,1,6.4,1,0.7,16.0
O=C(c1ccco1)n1nc(-c2cccnc2)nc1NCc1ccco1,1,-12.9,1.1,1,-1.4
Cc1ccc(C)c2[nH]c(=O)c(CN(CCN3CCCC3)C(=O)Nc3cccc(Cl)c3)cc12,1,5.2,1,1.1,100.5*
COc1ccc(/C=C/C(=O)NC(=S)NNC(=O)c2c(-c3ccccc3)noc2C)cc1,1.1,-26.2,1.2,1.1,3.4
COc1ccc2cc(/C(C)=N/NC(=S)Nc3cc(S(=O)(=O)N4CCOCC4)ccc3N3CCOCC3)ccc2c1,0.8,-17.6,0.8,0.8,75.0*
O=C1CCCC2=C1C(c1ccco1)Nc1ccc(C(=O)c3ccccc3)cc1N2 (stereo not given),1.2,-4.9,1.3,0.3,73.3*
CC(C)Cn1c(N)c(C(=O)COC(=O)[C@@H]2CCCN2C(=O)c2cccs2)c(=O)n(C)c1=O,1.3,-6.9,1.1,0.9,-7.3
CCOc1cc(C)c(Cl)cc1S(=O)(=O)NCc1ccc2c(c1)OCO2,0.9,22.4,0.9,0.9,100.3*

# Compound activity: PubChem, several laboratories
